The results in this text go back to ChEMBL document CHEMBL1157302, “Quinone reductase induction as a biomarker for cancer chemoprevention” (J Nat Prod, 2006).

The nature of series [1]: Inhibition of mouse Hepa-1c1c7 cells assessed as cell viability. Type of series: functional, cell-based. An outline of the steps: (§1)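 Cell viability of wild-type and both mutant Hepa 1c1c7 lines measured alongside QR induction; IC50 = half-maximal inhibitory concentration of viability, mean ± SD, n = 2.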
Series [2] can be described thus: Chemoprevention index, ratio of IC50 for mouse Hepa-1c1c7 cells to drug level required to double specific NADPH:quinone reductase activity in mouse Hepa-1c1c7 cells. The class given is functional. An outline of the steps: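 QR induction measured in wild-type Hepa 1c1c7 murine hepatoma cells and two mutant lines (one lacking a functional Ah receptor, one unable to move receptor–ligand complex to the nucleus) by a previously described method; concentrations 2-30 µM; CD = concentration doubling specific QR activity; chemoprevention index = cell-viability IC50 divided by CD.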

Series [3] is described as follows: Inhibition of mouse Hepa-1c1c7 TAOc1Bprc1 mutant cells assessed as cell viability. The class given is functional. An outline of the steps:
as §1

A short description of series [4]: Inhibition of mouse Hepa-1c1c7 Bprc1 mutant cells assessed as cell viability. Type of series: functional. Summed up: as §1
Series [5] has as its system HepG2. The experiment in a line: Induction of antioxidant response element activity in human HepG2 cells at 10 uM by luciferase based chemiluminescence assay. The class given is functional, cell-based. Summed up: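 HepG2 human hepatoma cells stably transfected with an ARE-luciferase plasmid were treated with test agent at 10 µM, with DMSO (0.5% final) as vehicle control. Luciferase was read by chemiluminescence and expressed as fold induction over control, as means of three determinations ± SD. Significance was tested by Student's t-test (p < 0.05).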

For series [6], the system named is HepG2. Kind of series: Induction of antioxidant response element activity in human HepG2 cells by luciferase based chemiluminescence assay. The class given is functional, cell-based. Summed up:
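HepG2 human hepatoma cells stably transfected with an ARE-luciferase plasmid; treated with 1.9-30 µM test agent, 10 µM 4′-bromoflavone or 10 µM sulforaphane positive controls, DMSO 0.5% final as vehicle control; chemiluminescence luciferase read-out as fold over control; mean of three determinations ± SD, Student's t-test p < 0.05.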

The nature of series [7]: Chemoprevention index, ratio of IC50 for mouse Hepa-1c1c7 TAOc1Bprc1 mutant cells to drug level required to double specific NADPH:quinone reductase activity in mouse Hepa-1c1c7 TAOc1Bprc1 mutant cells. Type of series: functional. An outline of the steps: (§2)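 Hepa 1c1c7 mutant lines; the index is the IC50 for cell viability (half-maximal inhibition; mean ± SD, n = 2) divided by the concentration that doubles QR specific activity (CD) in the same mutant line.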

The subject of series [8] is Rattus norvegicus. The experiment in a line: Toxicity in DMBA-induced mammary carcinogenesis in Sprague-Dawley rat assessed as necropsy up to 20000 mg/kg administered 7 days pre-DMBA challenge continued for 7 days post-DMBA challenge assessed after 120 days. The class given is organism-based. Also on record: dose 20000 mg/kg. The note with it: in vivo, 2880 h. An outline of the steps:
(§3)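 Dose-finding prior to tumor study: diets with 1000, 2000, 3000, 4000, 5000 and 20 000 mg/kg diet; toxicity judged by body weight change and necropsy.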

A short description of series [9]: Chemoprevention index, ratio of IC50 for mouse Hepa-1c1c7 Bprc1 mutant cells to drug level required to double specific NADPH:quinone reductase activity in mouse Hepa-1c1c7 Bprc1 mutant cells. Type of series: functional. Summed up:
as §2

The test system of series [10] is HepG2. Kind of series: Cytotoxicity against human HepG2 cells at 7.5 to 30 uM. Type of series: functional, cell-based.
A short description of series [11]: Inhibition of 7,12-dimethylbenz[a]anthracene-induced preneoplastic lesions in a mouse mammary gland culture at 10 ug/mL. Type of series: functional.
For series [12], the system named is Rattus norvegicus. The experiment in a line: Inhibition of DMBA-induced mammary carcinogenesis in Sprague-Dawley rat assessed as increase in tumor latency at 5000 mg/kg administered 7 days pre-DMBA challenge continued for 7 days post-DMBA challenge assessed after 120 days. Type of series: functional, organism-based. Also on record: dose 5000 mg/kg. An outline of the steps: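 Female Sprague-Dawley rats given DMBA, as described previously; test agent in diet at 2500 or 5000 mg/kg diet from 7 days before to 7 days after DMBA, then unsupplemented diet; 20 rats/group; tumor latency, incidence over 120 days and body weight recorded.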

Series [13] deals with Rattus norvegicus. Kind of series: Toxicity in DMBA-induced mammary carcinogenesis in Sprague-Dawley rat assessed as body weight changes up to 20000 mg/kg administered 7 days pre-DMBA challenge continued for 7 days post-DMBA challenge assessed after 120 days. Also on record: dose 20000 mg/kg. Type of series: organism-based. The note with it: in vivo, 2880 h. Summed up:
as §3

Active and inactive are the calls of the source. The rule behind the calls is not given here.

Broadly, the IC50 is the point on the concentration scale where inhibition reaches its midpoint. As to `O=c1cc(-c2ccc(Br)cc2)oc2ccccc12`, the half-maximal inhibitory concentration (IC50) in series [1], in series [3] and in series [4] was more than 62.5 µM each time. In series [2], the Ratio is more than 2700. Moreover, in the series on HepG2 [5], the outcome was Active.

Broadly, the inhibition is the change of the read-out against control, counted positive when it falls. Lower therefore signals a response near the control. Turning to `O=C(/C=C/c1ccc(O)cc1)c1ccc(O)cc1O` [ISOLIQUIRITIGENIN], the results for the concentration for half-maximal inhibition (IC50) in series [1], in series [3] and in series [4] were 19.6 µM, 22 µM and 16.2 µM, respectively. For the same compound, the Ratio in series [2] was 11; in series [7] it was 10; in series [9], 2. The results for the Activity result in the series with HepG2 [6], in the series on Rattus norvegicus [8] and in the series on Rattus norvegicus [13] were “Dose-dependent effect”, “Non-toxic” and “Non-toxic”, respectively. Moreover, the outcome with HepG2 [10] was inactive. Besides, testing at 10 µg/mL in series [11] gave an inhibition of 76%. Further, the outcome in the series on Rattus norvegicus [12] was Active.

Turning to `C[S+]([O-])CCCCN=C=S` (centres undefined) [SULFORAPHANE], the values for the IC50 in [1], in series [3] and in series [4] were 6.3 µM, 5.9 µM and 7.6 µM, respectively. For the same compound, the Ratio in series [2] is 21; in series [7] it was 18; in series [9], 16. For the same compound, the outcome in the series on HepG2 [5] was Active.
